# Measured values from ChEMBL document CHEMBL4145611, “Discovery of Marinoquinolines as Potent and Fast-Acting Plasmodium falciparum Inhibitors with in Vivo Activity” (J Med Chem, 2018).
# Activity calls are given as the source filed them. The calls are words filed in the database; no cut-off is given here.
# Legend:
# Plasmodium falciparum [1] = experiment: Plasmodicidal activity against Plasmodium falciparum 3D7A infected in erythrocytes assessed as parasite survival at 10 times IC50 pre-incubated for 24 hrs followed by compound washout and measured after 24 hrs by […] incorporation assay (reference value: 100%); format: functional
# Plasmodium berghei [2] = experiment: Antiplasmodial activity against Plasmodium berghei NK65 infected in Swiss mouse assessed as reduction in parasitemia at 50 mg/kg, po administered via gavage for 3 consecutive days post infection measured on day 9 post infection relative to control; format: functional; set-up: scale not given: the % may be the effect or the level left
# Method in brief: (§1)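 P. berghei NK65 suppressive test: adult Swiss outbred mice (20±2 g) inoculated ip with 1×10^5 infected red cells, randomized to groups, dosed daily for three days by oral gavage or ip injection with test compound at 50 mg/kg in 3% (v/v) DMSO; CQ 20 mg/kg and vehicle groups in parallel. Giemsa-stained tail-blood smears on days 5, 7, 9; inhibition = [(C−T)/C]×100 versus untreated control.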
# Plasmodium falciparum [3] = experiment: Antiplasmodial activity against early ring stage form of Plasmodium falciparum assessed as induction of alterations in parasite morphology at 10 times IC50 concentration after 8 to 16 hrs by microscopic analysis; format: functional, organism-based
# Plasmodium falciparum [4] = experiment: Antiplasmodial activity against early ring stage of Plasmodium falciparum assessed as decrease in hemozoin accumulation after 32 hrs by UV-Vis spectrophotometry; format: functional, organism-based
# Mus musculus [5] = experiment: Toxicity in Swiss mouse assessed as effect on body weight at 1000 mg/kg, ip measured after 30 days; format: organism-based; conditions: in vivo, 720 h
# Method in brief: (§2)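 Single 1000 mg/kg dose given to mice by gavage or ip injection, 3 mice per group. Survival and body weight followed against untreated controls over 30 days of observation.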
# Plasmodium falciparum [6] = experiment: Antiplasmodial activity against early ring stage of Plasmodium falciparum assessed as increase in free heme levels after 32 hrs by UV-Vis spectrophotometry; format: functional, organism-based
# Plasmodium berghei [7] = experiment: Antiplasmodial activity against Plasmodium berghei NK65 infected in Swiss mouse assessed as reduction in parasitemia at 50 mg/kg, ip administered for 3 consecutive days post infection measured on day 9 post infection relative to control; format: functional; set-up: scale not given: the % may be the effect or the level left; method in brief: as §1
# Plasmodium berghei [8] = experiment: Antiplasmodial activity against Plasmodium berghei NK65 infected in Swiss mouse assessed as reduction in parasitemia at 50 mg/kg, po administered via gavage for 3 consecutive days post infection measured on day 5 post infection relative to control; format: functional; set-up: scale not given: the % may be the effect or the level left; method in brief: as §1
# Plasmodium berghei [9] = experiment: Antiplasmodial activity against Plasmodium berghei NK65 infected in Swiss mouse assessed as mouse survival at 50 mg/kg, po administered for 3 consecutive days post infection measured on day 9 post infection (reference value: 19 +/- 5 days); format: functional
# Plasmodium berghei [10] = experiment: Antiplasmodial activity against Plasmodium berghei NK65 infected in Swiss mouse assessed as reduction in parasitemia at 50 mg/kg, po administered via gavage for 3 consecutive days post infection measured on day 7 post infection relative to control; format: functional; set-up: scale not given: the % may be the effect or the level left; method in brief: as §1
# Plasmodium falciparum [11] = experiment: Plasmodicidal activity against Plasmodium falciparum 3D7A infected in erythrocytes assessed as parasite survival at 10 times IC50 pre-incubated for 48 hrs followed by compound washout and measured after 24 hrs by […] incorporation assay (reference value: 100%); format: functional
# Plasmodium falciparum [12] = experiment: Antiplasmodial activity against chloroquine/pyrimethamine/sulfadoxine-resistant blood parasite forms of Plasmodium falciparum K1 infected in RBC by SYBR green assay; format: functional, organism-based; conditions: K1, Erythrocyte
# Method in brief: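 Sorbitol-synchronised K1 culture, mostly rings, at 0.5% parasitemia and 2% hematocrit exposed to serial compound dilutions (0.05% DMSO) in triplicate. Cells lysed with Tris/EDTA/saponin/Triton buffer containing SYBR green I; fluorescence read at 485/535 nm, uninfected erythrocytes as background. IC50 from curve fit versus drug-free growth.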
# Plasmodium falciparum [13] = experiment: Antiplasmodial activity against of female Plasmodium falciparum NF54 gametocytes assessed as inhibition of xanthurenic acid-stimulated gamete formation at 1 uM preincubated for 24 to 48 hrs followed by xanthurenic acid stimulation and measured after 20 mins by automated time-lapse microscopy relative to control; format: functional
# Method in brief: (§3)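 Mature NF54 gametocytes exposed to 1 µM compound (DMSO ≤0.25%) for 24 or 48 h, then activated by cooling 37→26 °C with 2.5 µM xanthurenic acid. Male: exflagellation by automated time-lapse microscopy at 20 min, three readings per well. Female: after 24 h at 26 °C, Cy3 anti-Pfs25 staining, four fields counted. Inhibition versus DMSO and 20 µM Gentian Violet controls; four independent repeats.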
# Plasmodium berghei [14] = experiment: Antiplasmodial activity against liver stage of luciferase-expressing transgenic Plasmodium berghei sporozoites infected in human HepG2 cells administered 18 hrs before infection and measured after 48 hrs by luciferase reporter gene assay; format: functional, organism-based
# Method in brief: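 HepG2 cells (3×10^3) plated overnight; compound (10^-4 to 10^-9 M) added 18 h before infection with 1×10^5 freshly isolated luciferase-expressing P. berghei sporozoites from Anopheles stephensi salivary glands; culture 48 h, luciferase activity taken as parasite viability; atovaquone positive control.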
# Mus musculus [15] = experiment: Toxicity in Swiss mouse assessed as survival at 1000 mg/kg, po measured up to 30 days; format: organism-based; conditions: in vivo, 720 h; method in brief: as §2
# Plasmodium berghei [16] = experiment: Antiplasmodial activity against Plasmodium berghei NK65 infected in Swiss mouse assessed as assessed as mouse survival at 50 mg/kg, ip administered via gavage for 3 consecutive days post infection measured on day 9 post infection (reference value: 19 +/- 5 days); format: functional
# Plasmodium falciparum [17] = experiment: Antiplasmodial activity against chloroquine-sensitive blood parasite forms of Plasmodium falciparum 3D7 infected in RBC by SYBR green assay; format: functional, organism-based; conditions: 3D7, Erythrocyte
# Method in brief: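 3D7 blood-stage cultures, sorbitol-synchronized twice beforehand, used at 5-10% parasitemia with >80% rings, diluted to 0.5% parasitemia and 2% hematocrit with graded compound (0.05% DMSO), triplicate; artesunate and chloroquine controls. SYBR green I lysis-buffer fluorescence at 485/535 nm; IC50 from curve fit relative to drug-free medium.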
# Mus musculus [18] = experiment: Toxicity in Swiss mouse assessed as survival at 1000 mg/kg, ip measured up to 30 days; format: organism-based; conditions: in vivo, 720 h; method in brief: as §2
# Plasmodium falciparum [19] = experiment: Antiplasmodial activity against of male Plasmodium falciparum NF54 gametocytes assessed as inhibition of xanthurenic acid-stimulated gamete formation at 1 uM preincubated for 24 to 48 hrs followed by xanthurenic acid stimulation and measured after 20 mins by automated time-lapse microscopy relative to control; format: functional; method in brief: as §3
# Plasmodium berghei [20] = experiment: Antiplasmodial activity against Plasmodium berghei NK65 infected in Swiss mouse assessed as reduction in parasitemia at 50 mg/kg, ip administered for 3 consecutive days post infection measured on day 5 post infection relative to control; format: functional; set-up: scale not given: the % may be the effect or the level left; method in brief: as §1
# Plasmodium falciparum [21] = experiment: Antiplasmodial activity against chloroquine-sensitive trophozoite form of Plasmodium falciparum 3D7 infected in RBC after 72 hrs by SYBR green assay; format: functional, organism-based; conditions: 3D7, Erythrocyte
# Method in brief: (§4)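 Sorbitol-synchronized 3D7 cultures of each stage (or asynchronous) diluted to 0.5% parasitemia, 2% hematocrit, exposed to graded compound concentrations (0.05% DMSO) for 72 h in triplicate. Read-out: lysis buffer (20 mM Tris pH 7.5, 5 mM EDTA, 0.008% saponin, 0.08% Triton X-100) with SYBR green I 1:20000, fluorescence 485/535 nm, uninfected erythrocytes as background; IC50 by curve fitting versus drug-free growth.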
# Plasmodium falciparum [22] = experiment: Antiplasmodial activity against chloroquine-sensitive schizont form of Plasmodium falciparum 3D7 infected in RBC after 72 hrs by SYBR green assay; format: functional, organism-based; conditions: 3D7, Erythrocyte; method in brief: as §4
# Mus musculus [23] = experiment: Toxicity in Swiss mouse assessed as effect on body weight at 1000 mg/kg, po measured after 30 days; format: organism-based; conditions: in vivo, 720 h; method in brief: as §2
# Plasmodium berghei [24] = experiment: Antiplasmodial activity against Plasmodium berghei NK65 infected in Swiss mouse assessed as reduction in parasitemia at 50 mg/kg, ip administered for 3 consecutive days post infection measured on day 7 post infection relative to control; format: functional; set-up: scale not given: the % may be the effect or the level left; method in brief: as §1
# Plasmodium falciparum [25] = experiment: Antiplasmodial activity against Plasmodium falciparum assessed as fractional inhibitory concentration index at IC50 concentration in presence of artesunate by isobologram plot analysis
# Plasmodium falciparum [26] = experiment: Antiplasmodial activity against chloroquine-sensitive ring form of Plasmodium falciparum 3D7 infected in RBC after 72 hrs by SYBR green assay; format: functional, organism-based; conditions: 3D7, Erythrocyte; method in brief: as §4
# Plasmodium falciparum [27] = experiment: Antiplasmodial activity against chloroquine-sensitive asynchronous form of Plasmodium falciparum 3D7 infected in RBC after 72 hrs by SYBR green assay; format: functional, organism-based; conditions: 3D7, Erythrocyte; method in brief: as §4
# Plasmodium berghei [28] = experiment: Antiplasmodial activity against Plasmodium berghei NK65 infected in Swiss mouse assessed as reduction in parasitemia at 20 mg/kg, po administered via gavage for 3 consecutive days post infection measured on day 5 post infection relative to control; format: functional; set-up: scale not given: the % may be the effect or the level left; method in brief: as §1
# Plasmodium berghei [29] = experiment: Antiplasmodial activity against Plasmodium berghei NK65 infected in Swiss mouse assessed as assessed as mouse survival at 20 mg/kg, po administered via gavage for 3 consecutive days post infection measured on day 9 post infection (reference value: 19 +/- 5 days); format: functional
# Plasmodium berghei [30] = experiment: Antiplasmodial activity against Plasmodium berghei NK65 infected in Swiss mouse assessed as assessed as mouse survival at 20 mg/kg, ip administered for 3 consecutive days post infection measured on day 9 post infection (reference value: 19 +/- 5 days); format: functional
# HepG2 = experiment: Cytotoxicity against human HepG2 cells assessed as reduction in cell viability after 24 hrs by MTT assay; format: cell-based; conditions: HepG2, 24 h
# Method in brief: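 HepG2 cells in RPMI-1640 with 10% heat-inactivated serum, seeded 5×10^3 per well, allowed to adhere 18 h at 37 °C, then exposed to compound (400–6.2 µM) for 24 h at 37 °C, 5% CO2. MTT (5 mg/mL) for 3 h, formazan dissolved in DMSO, absorbance 570 nm with 630 nm background; viability as percent of untreated control.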
# Plasmodium berghei [31] = experiment: Antiplasmodial activity against Plasmodium berghei NK65 infected in Swiss mouse assessed as reduction in parasitemia at 20 mg/kg, po administered via gavage for 3 consecutive days post infection measured on day 7 post infection relative to control; format: functional; set-up: scale not given: the % may be the effect or the level left; method in brief: as §1
# Plasmodium berghei [32] = experiment: Antiplasmodial activity against Plasmodium berghei NK65 infected in Swiss mouse assessed as reduction in parasitemia at 20 mg/kg, po administered via gavage for 3 consecutive days post infection measured on day 9 post infection relative to control; format: functional; set-up: scale not given: the % may be the effect or the level left; method in brief: as §1
# Plasmodium berghei [33] = experiment: Antiplasmodial activity against Plasmodium berghei NK65 infected in Swiss mouse assessed as reduction in parasitemia at 20 mg/kg, ip administered for 3 consecutive days post infection measured on day 7 post infection relative to control; format: functional; set-up: scale not given: the % may be the effect or the level left; method in brief: as §1
# Plasmodium berghei [34] = experiment: Antiplasmodial activity against Plasmodium berghei NK65 infected in Swiss mouse assessed as reduction in parasitemia at 20 mg/kg, ip administered for 3 consecutive days post infection measured on day 5 post infection relative to control; format: functional; set-up: scale not given: the % may be the effect or the level left; method in brief: as §1
# Plasmodium berghei [35] = experiment: Antiplasmodial activity against Plasmodium berghei NK65 infected in Swiss mouse assessed as reduction in parasitemia at 20 mg/kg, ip administered for 3 consecutive days post infection measured on day 9 post infection relative to control; format: functional; set-up: scale not given: the % may be the effect or the level left; method in brief: as §1
compound,measurement,setting,value
COc1ccc2c(c1)nc(-c1ccc(NC(=O)OC(C)(C)C)cc1)c1[nH]ccc12,Survival,Plasmodium falciparum [1],14%
same,Activity,Plasmodium berghei [2],55%
same,Activity,Plasmodium falciparum [3],Active
same,Activity,Plasmodium falciparum [4],Dose-dependent effect
same,Activity,Mus musculus [5],Non-Toxic
same,Activity,Plasmodium falciparum [6],Dose-dependent effect
same,Activity,Plasmodium berghei [7],58%
same,Activity,Plasmodium berghei [8],62%
same,Survival,Plasmodium berghei [9],25 days
same,Activity,Plasmodium berghei [10],54%
same,Survival,Plasmodium falciparum [11],6%
same,IC50,Plasmodium falciparum [12],41 nM
same,inhibition at 1 µM,Plasmodium falciparum [13],2%
same,IC50,Plasmodium berghei [14],76 nM
same,Activity,Mus musculus [15],Non-Toxic
same,Survival,Plasmodium berghei [16],24 days
same,IC50,Plasmodium falciparum [17]; read-out: IC50,39 nM
same,IC50,Plasmodium falciparum [17]; read-out: pIC50 (converted),39.8 nM
same,Activity,Mus musculus [18],Non-Toxic
same,inhibition at 1 µM,Plasmodium falciparum [19],7%
same,Activity,Plasmodium berghei [20],61%
same,IC50,Plasmodium falciparum [21],50 nM
same,IC50,Plasmodium falciparum [22],28 nM
same,Activity,Mus musculus [23],Non-Toxic
same,Activity,Plasmodium berghei [24],34%
same,FIC,Plasmodium falciparum [25],1
same,IC50,Plasmodium falciparum [26],39 nM
same,IC50,Plasmodium falciparum [27],33 nM
CCN(CC)CCCC(C)Nc1ccnc2cc(Cl)ccc12 (centres undefined) [CHLOROQUINE],Survival,Plasmodium falciparum [1],16%
same,Activity,Plasmodium berghei [28],100%
same,Survival,Plasmodium berghei [29],>30 days
same,Survival,Plasmodium berghei [30],>30 days
same,EC50,HepG2,384 µM
same,Survival,Plasmodium falciparum [11],8%
same,Activity,Plasmodium berghei [31],100%
same,Activity,Plasmodium berghei [32],100%
same,Activity,Plasmodium berghei [33],100%
same,Activity,Plasmodium berghei [34],100%
same,Activity,Plasmodium berghei [35],100%
